Activity calls are given as the source filed them. The calls are words filed in the database; no cut-off is given here.
Experiments:
Assay type in all cases: nucleic-acid assay
Nucleic Acid [1] = experiment: Binding affinity to duplex DNA by two site-mode surface plasmon resonance analysis
In short: (§1)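 SPR: 5′-biotinylated DNA captured on a streptavidin chip (350–400 RU), with a blank reference cell. Ligand series from 1 nM to 1 µM injected at 25 µL/min for 5 min to steady state, then 5 min dissociation. Surface regenerated with 10 mM glycine pH 2.5. Steady-state RU was converted using predicted RUmax. Values are the mean of two experiments.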

Nucleic Acid [2] = experiment: Binding affinity to c-myc quadruplex DNA by two site-mode surface plasmon resonance analysis; in short: as §1
Nucleic Acid [3] = experiment: Binding affinity to Tel22 G-quadruplex DNA by two site-mode surface plasmon resonance analysis; in short: as §1
Nucleic Acid [4] = experiment: Binding affinity to duplex DNA at 6:1 compound to DNA ratio by UV-spectrometer
In short: (§2)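 UV thermal denaturation in 1 cm quartz cuvettes; DNA at 2–3 µM single strand in HEPES buffer (50 mM KCl). Compound:DNA ratios 0:1 to 6:1. Absorbance followed versus temperature at 295 nm for Tel22 and 260 nm for the AATT hairpin duplex. ΔTm is the average of two independent trials, reproducible within 0.5 °C.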

Nucleic Acid [5] = experiment: Binding affinity to Tel22 G-quadruplex DNA at 6:1 compound to DNA ratio by UV-spectrometer; in short: as §2
Nucleic Acid [6] = experiment: Binding affinity to Tel22 G-quadruplex DNA at 4:1 compound to DNA ratio by UV-spectrometer; in short: as §2
Nucleic Acid [7] = experiment: Binding affinity to Tel22 G-quadruplex DNA at 2:1 compound to DNA ratio by UV-spectrometer; in short: as §2
Nucleic Acid [8] = experiment: Binding affinity to c-myc quadruplex DNA by mass spectrometry
In short: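 ESI-MS: c-myc DNA dialyzed against 50 mM ammonium acetate pH 7.2. Samples of 25–30 µM DNA with ligand at 0:1 to 4:1 molar ratios, infused directly at 5 µL/min. Capillary 2200 V, cone 30 V, desolvation 70 °C, source 100 °C. Spectra were collected for 10 min, with the last 2 min analyzed.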

Nucleic Acid [9] = experiment: Binding affinity to c-myc quadruplex DNA by circular dichroism analysis
In short: (§3)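 CD spectra were recorded at 25 °C in 50 mM KCl with 4 µM single-strand quadruplex, 1 cm quartz cuvette, scan 50 nm/min, response 1 s. Ligand was titrated at increasing ligand:quadruplex ratios, and induced CD in the ligand absorbance region was assessed qualitatively.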

Nucleic Acid [10] = experiment: Binding affinity to Tel22 G-quadruplex DNA at 3:1 compound to DNA ratio by circular dichroism analysis; in short: as §3
Nucleic Acid [11] = experiment: Binding affinity to duplex DNA by isothermal titration calorimetry
In short: (§4)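 ITC: ligand at 200 µM in Tris/K+ buffer injected into DNA at 20 µM in the same buffer, every 300 s, 29 injections. Heats of dilution were measured by injection into buffer and subtracted. The first injection was discarded. ΔH was from a single-site fit of heat per mole against molar ratio.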

Nucleic Acid [12] = experiment: Binding affinity to c-myc quadruplex DNA by isothermal titration calorimetry; in short: as §4
Nucleic Acid [13] = experiment: Binding affinity to Tel22 G-quadruplex DNA by isothermal titration calorimetry; in short: as §4

| SMILES | Activity (Nucleic Acid [1]) | Kb (Nucleic Acid [2]) | Kb (Nucleic Acid [3]) | ΔTm (Nucleic Acid [4]) | ΔTm (Nucleic Acid [5]) | ΔTm (Nucleic Acid [6]) | ΔTm (Nucleic Acid [7]) | Activity (Nucleic Acid [8]) | Activity (Nucleic Acid [9]) | Activity (Nucleic Acid [10]) | Activity (Nucleic Acid [11]) | Activity (Nucleic Acid [12]) | Activity (Nucleic Acid [13]) |
| --- | --- | --- | --- | --- | --- | --- | --- | --- | --- | --- | --- | --- | --- |
| CC1(C)C(/C=C/C(Cl)=C/C=C2/N(CCC[N+](C)(C)C)c3ccc(Br)cc3C2(C)C)=[N+](CCC[N+](C)(C)C)c2ccc(Br)cc21 | inactive | 0.2 ×10⁶ /M | 0.05 ×10⁶ /M | 2.5 °C | 21 °C | 16 °C | 9 °C | – | – | – | – | – | – |
| CC1(C)C(/C=C/C=C/C=C2/N(CCC[N+](C)(C)C)c3ccccc3C2(C)C)=[N+](CCC[N+](C)(C)C)c2ccccc21 | inactive | 0.07 ×10⁶ /M | 0.17 ×10⁶ /M | 0 °C | 8.7 °C | 4.6 °C | 2.1 °C | Active | Active | Active | – | – | – |
| CC1(C)C(/C=C/C=C/C=C2/N(CCC[N+](C)(C)C)c3ccc(Cl)cc3C2(C)C)=[N+](CCC[N+](C)(C)C)c2ccc(Cl)cc21 | inactive | inactive | inactive | 0.5 °C | 13.2 °C | 8.9 °C | 3.1 °C | – | – | – | – | – | – |
| CC1(C)C(/C=C/C(Br)=C/C=C2/N(CCC[N+](C)(C)C)c3ccccc3C2(C)C)=[N+](CCC[N+](C)(C)C)c2ccccc21 | inactive | 0.07 ×10⁶ /M | 0.74 ×10⁶ /M | 0.1 °C | 15.6 °C | 11.6 °C | 4.6 °C | Active | – | – | inactive | Active | Active |
| CC1(C)C(/C=C/C(Br)=C/C=C2/N(CCC[N+](C)(C)C)c3ccc(Cl)cc3C2(C)C)=[N+](CCC[N+](C)(C)C)c2ccc(Cl)cc21 | inactive | 0.25 ×10⁶ /M | 0.13 ×10⁶ /M | 1.8 °C | 20 °C | 17 °C | 8 °C | – | – | – | – | – | – |
| CC1(C)C(/C=C/C(Cl)=C/C=C2/N(CCC[N+](C)(C)C)c3ccccc3C2(C)C)=[N+](CCC[N+](C)(C)C)c2ccccc21 | inactive | 0.6 ×10⁶ /M | 0.08 ×10⁶ /M | 2.8 °C | 13.2 °C | 12.2 °C | 4.6 °C | – | – | – | – | – | – |

Continued, values first:

| Activity (Nucleic Acid [1]) | Kb (Nucleic Acid [2]) | Kb (Nucleic Acid [3]) | ΔTm (Nucleic Acid [4]) | ΔTm (Nucleic Acid [5]) | ΔTm (Nucleic Acid [6]) | ΔTm (Nucleic Acid [7]) | Activity (Nucleic Acid [8]) | Activity (Nucleic Acid [9]) | Activity (Nucleic Acid [10]) | Activity (Nucleic Acid [11]) | Activity (Nucleic Acid [12]) | Activity (Nucleic Acid [13]) | SMILES |
| --- | --- | --- | --- | --- | --- | --- | --- | --- | --- | --- | --- | --- | --- |
| inactive | 0.23 ×10⁶ /M | 0.08 ×10⁶ /M | 2.3 °C | 19 °C | 15 °C | 7 °C | – | – | – | – | – | – | CC1(C)C(/C=C/C(Cl)=C/C=C2/N(CCC[N+](C)(C)C)c3ccc(Cl)cc3C2(C)C)=[N+](CCC[N+](C)(C)C)c2ccc(Cl)cc21 |
| inactive | 2 ×10⁶ /M | 0.06 ×10⁶ /M | 1.2 °C | 20.3 °C | 16.2 °C | 8 °C | – | Active | Active | inactive | – | – | CC1(C)C(/C=C/C(Br)=C/C=C2/N(CCC[N+](C)(C)C)c3ccc(Br)cc3C2(C)C)=[N+](CCC[N+](C)(C)C)c2ccc(Br)cc21 |
| inactive | 3.6 ×10⁶ /M | 0.59 ×10⁶ /M | 1.1 °C | – | 15.6 °C | 2.5 °C | – | Active | Active | inactive | – | – | CC1(C)C(/C=C/C=C/C=C2/N(CCC[N+](C)(C)C)c3ccc(Br)cc3C2(C)C)=[N+](CCC[N+](C)(C)C)c2ccc(Br)cc21 |
